Results reported in ChEMBL document CHEMBL2176993, “Jatrophane diterpenes from Euphorbia mellifera and their activity as P-glycoprotein modulators on multidrug-resistant mouse lymphoma and human colon adenocarcinoma cells” (J Nat Prod, 2012).

Columns and labels:
[1] = biological target: T1, ATP-dependent translocase ABCB1 (Homo sapiens, UniProt P08183); assay: Inhibition of MDR1-mediated rhodamine 123 uptake expressed in mouse L5178Y cells assessed as fluorescence activity ratio at 60 ug/mL after 10 mins by flow cytometry relative to parent cells; assay type: cell-based; settings: in the assay text read “60 uM” for “60 ug/mL”
Summary of the method: (§1)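 Mouse L5178Y cells, parental and human MDR1-transfected (kept with 60 ng/mL colchicine), were held at 2 × 10^6/mL in serum-free McCoy's 5A and given compound (2, 6, 20, 60 μM) for 10 min at room temperature. […] Rhodamine-123 (5.2 μM final) followed for 20 min at 37 °C; cells were washed twice into PBS. FL-1 of 10 000 cells was read by flow cytometry. FAR = treated/untreated MDR versus PAR.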

[2] = biological target: T1, ATP-dependent translocase ABCB1; assay: Inhibition of MDR1-mediated rhodamine 123 uptake expressed in mouse L5178Y cells assessed as fluorescence activity ratio at 6 uM after 10 mins by flow cytometry relative to parent cells
[3] = biological target: T1, ATP-dependent translocase ABCB1; assay: Inhibition of MDR1-mediated rhodamine 123 uptake expressed in human COLO320 cells assessed as fluorescence activity ratio at 2 ug/mL after 10 mins by flow cytometry relative to parent cells; assay type: cell-based; settings: in the assay text read “2 uM” for “2 ug/mL”
Summary of the method: (§2)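 COLO 320 MDR cells (and COLO 205) were held at 1 × 10^6/mL in serum-free RPMI 1640 and given compound (2 or 20 μM) for 10 min at room temperature. […] Rhodamine-123 (5.2 μM final) followed for 20 min at 37 °C; cells were washed twice into PBS. FL-1 of 10 000 cells was read by flow cytometry. FAR was calculated from treated/untreated resistant versus sensitive cells.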

[4] = biological target: T1, ATP-dependent translocase ABCB1; assay: Inhibition of MDR1-mediated rhodamine 123 uptake expressed in human COLO320 cells assessed as fluorescence activity ratio at 20 ug/mL after 10 mins by flow cytometry relative to parent cells; assay type: cell-based; settings: in the assay text read “20 uM” for “20 ug/mL”; summary of the method: as §2
[5] = Induction of cell death in human COLO320 cells preincubated at 20 uM for 40 mins measured after 24 hrs using annexin V/propidium iodide staining by flow cytometry; assay type: functional, COLO 320
Summary of the method: (§3)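 COLO 320 MDR cells in RPMI 1640 with 10% FBS, at 2 × 10^5/mL, were exposed for 40 min at 37 °C, with 1% DMSO as the solvent control. Cells were washed twice in PBS, then kept in medium overnight at 37 °C, 5% CO2. After 24 h, supernatant and trypsin-detached cells were pelleted and resuspended in PBS. Annexin V-FITC/PI quadrants were read by flow cytometry.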

[6] = biological target: T1, ATP-dependent translocase ABCB1; assay: Inhibition of MDR1-mediated rhodamine 123 uptake expressed in mouse L5178Y cells assessed as fluorescence activity ratio at 2 ug/mL after 10 mins by flow cytometry relative to parent cells; assay type: cell-based; settings: in the assay text read “2 uM” for “2 ug/mL”; summary of the method: as §1
[7] = system: COLO 320; assay: Induction of apoptosis in human COLO320 cells preincubated assessed as late apoptosis at 20 uM for 40 mins measured after 24 hrs using annexin V/propidium iodide staining by flow cytometry; assay type: functional
Summary of the method: (§4)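 COLO 320 MDR cells at 2 × 10^5/mL were exposed to agent for 40 min at 37 °C, with 1% DMSO as solvent control. Cells were then washed twice in PBS and cultured overnight at 37 °C, 5% CO2. After 24 h, supernatant and trypsin-detached cells were pooled and centrifuged. Staining used an annexin V-FITC/propidium iodide kit (rapid protocol), read immediately by flow cytometry.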

[8] = system: COLO 320; assay: Induction of apoptosis in human COLO320 cells preincubated assessed as early apoptosis at 20 uM for 40 mins measured after 24 hrs using annexin V/propidium iodide staining by flow cytometry; assay type: functional; summary of the method: as §4
[9] = biological target: T1, ATP-dependent translocase ABCB1; assay: Inhibition of MDR1-mediated rhodamine 123 uptake expressed in mouse L5178Y cells assessed as fluorescence activity ratio at 20 ug/mL after 10 mins by flow cytometry relative to parent cells; assay type: cell-based; settings: in the assay text read “20 uM” for “20 ug/mL”; summary of the method: as §1
[10] = biological target: T1, ATP-dependent translocase ABCB1; assay: Inhibition of MDR1-mediated rhodamine 123 uptake expressed in mouse L5178Y cells assessed as fluorescence activity ratio at 2 uM after 10 mins by flow cytometry relative to parent cells
[11] = biological target: T1, ATP-dependent translocase ABCB1; assay: Inhibition of MDR1-mediated rhodamine 123 uptake expressed in human COLO320 cells assessed as fluorescence activity ratio at 2 uM after 10 mins by flow cytometry relative to parent cells
[12] = system: COLO 320; assay: Induction of apoptosis in human COLO320 cells preincubated assessed as early apoptosis at 200 uM for 40 mins measured after 24 hrs using annexin V/propidium iodide staining by flow cytometry; assay type: functional; summary of the method: as §4
[13] = Induction of cell death in human COLO320 cells preincubated at 200 uM for 40 mins measured after 24 hrs using annexin V/propidium iodide staining by flow cytometry; assay type: functional, COLO 320; summary of the method: as §3
[14] = system: COLO 320; assay: Induction of apoptosis in human COLO320 cells preincubated assessed as late apoptosis at 200 uM for 40 mins measured after 24 hrs using annexin V/propidium iodide staining by flow cytometry; assay type: functional; summary of the method: as §4

T1 sequence (P08183 whole entry): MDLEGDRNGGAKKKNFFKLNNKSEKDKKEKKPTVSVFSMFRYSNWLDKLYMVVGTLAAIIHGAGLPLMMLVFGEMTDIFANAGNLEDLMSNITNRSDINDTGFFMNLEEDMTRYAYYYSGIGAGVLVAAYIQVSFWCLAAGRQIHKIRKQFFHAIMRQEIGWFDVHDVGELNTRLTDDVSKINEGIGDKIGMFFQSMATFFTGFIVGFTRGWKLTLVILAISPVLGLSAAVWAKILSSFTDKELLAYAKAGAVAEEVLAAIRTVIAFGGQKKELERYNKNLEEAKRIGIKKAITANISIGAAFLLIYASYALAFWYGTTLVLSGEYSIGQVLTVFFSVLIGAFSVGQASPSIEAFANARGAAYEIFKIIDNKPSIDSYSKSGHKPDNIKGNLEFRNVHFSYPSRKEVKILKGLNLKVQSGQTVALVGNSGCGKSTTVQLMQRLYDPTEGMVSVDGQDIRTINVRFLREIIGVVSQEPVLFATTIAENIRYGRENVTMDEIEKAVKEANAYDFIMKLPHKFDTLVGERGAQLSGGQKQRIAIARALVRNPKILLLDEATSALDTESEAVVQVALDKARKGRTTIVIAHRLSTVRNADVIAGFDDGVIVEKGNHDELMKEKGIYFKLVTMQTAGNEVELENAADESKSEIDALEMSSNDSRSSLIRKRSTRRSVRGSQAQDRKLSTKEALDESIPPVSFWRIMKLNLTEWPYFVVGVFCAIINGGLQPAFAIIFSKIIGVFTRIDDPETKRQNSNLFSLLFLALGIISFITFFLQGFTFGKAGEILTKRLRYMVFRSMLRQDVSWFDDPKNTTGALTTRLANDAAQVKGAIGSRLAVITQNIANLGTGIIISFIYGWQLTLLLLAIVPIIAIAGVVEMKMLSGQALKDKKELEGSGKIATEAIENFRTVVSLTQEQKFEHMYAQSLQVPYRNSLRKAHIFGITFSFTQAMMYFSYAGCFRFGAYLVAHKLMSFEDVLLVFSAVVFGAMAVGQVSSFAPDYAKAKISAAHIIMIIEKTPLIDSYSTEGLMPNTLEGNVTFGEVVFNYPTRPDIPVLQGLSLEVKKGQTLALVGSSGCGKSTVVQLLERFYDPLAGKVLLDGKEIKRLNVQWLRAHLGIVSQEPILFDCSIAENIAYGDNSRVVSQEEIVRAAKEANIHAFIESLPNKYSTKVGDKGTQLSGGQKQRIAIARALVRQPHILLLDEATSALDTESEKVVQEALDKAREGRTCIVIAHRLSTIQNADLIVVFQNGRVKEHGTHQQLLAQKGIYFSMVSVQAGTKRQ

CC(=O)O[C@H]1[C@H](OC(C)=O)/C(C)=C\[C@H]2[C@@H](OC(=O)c3ccccc3)[C@@H](C)C[C@]2(O)[C@@H](OC(C)=O)[C@@H](C)/C=C/C(C)(C)[C@@H]1OC(C)=O (relative stereo) [EUPHOMELLIFERENE B]
Ratio [1]: 36.1 | Ratio [2]: 1.4 | Ratio [3]: 0.8 | Ratio [4]: 2.8 | Activity [5]: 1.11% | Ratio [6]: 1.1 | Activity [7]: 4.93% | Activity [8]: 3% | Ratio [9]: 1.6

CC(=O)O[C@@H]1[C@@H](OC(C)=O)C(C)(C)/C=C/[C@H](C)C(=O)[C@@]2(OC(C)=O)C[C@@H](C)[C@H](OC(=O)c3ccccc3)/C2=C/[C@](C)(O)[C@H]1OC(C)=O
Ratio [1]: 43.4 | Ratio [2]: 1.4 | Ratio [3]: 0.7 | Ratio [4]: 3 | Activity [5]: 0.9% | Ratio [6]: 0.9 | Activity [7]: 4.6% | Activity [8]: 4.4% | Ratio [9]: 10.1

CC(=O)O[C@H]1[C@H](OC(C)=O)/C(C)=C\[C@H]2[C@@H](OC(=O)c3ccccc3)[C@@H](C)C[C@]2(OC(C)=O)[C@@H](OC(C)=O)[C@@H](C)/C=C/C(C)(C)[C@@H]1OC(C)=O (relative stereo) [EUPHOMELLIFERENE A]
Ratio [1]: 82.2 | Ratio [2]: 12.4 | Ratio [4]: 5.5 | Activity [5]: 1.11% | Ratio [10]: 1.2 | Activity [7]: 7.7% | Activity [8]: 5.39% | Ratio [9]: 23.1 | Ratio [11]: 2

c1ccc2c(c1)Nc1c(ccc3ccccc13)S2
Activity [12]: 17.55% | Activity [13]: 3.24% | Activity [14]: 58.56%

CC(=O)O[C@H]1[C@H](OC(C)=O)/C(C)=C\[C@H]2[C@@H](OC(=O)c3ccccc3)[C@H](C)C[C@]2(O)C(=O)[C@@H](C)/C=C/C(C)(C)[C@@H]1OC(C)=O (relative stereo) [EUPHOMELLIFERINE]
Ratio [1]: 72.9 | Ratio [2]: 2.9 | Ratio [3]: 1.1 | Ratio [4]: 5.1 | Activity [5]: 0.74% | Ratio [6]: 1.1 | Activity [7]: 4.97% | Activity [8]: 6.72% | Ratio [9]: 12.1
